Data published in PMC13647048 (Zoological Research, 2026).

Experiments:
[1] = tested on: CLP-induced septic BALB/c mice; assay: CLP-induced sepsis in mice; format: in vivo, mouse
Summary of the method: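 Male BALB/c mice, eight weeks old, 18–25 g, acclimatized 3 days, then anesthetized with xylazine 8 mg/kg plus ketamine 100 mg/kg. CLP was done under aseptic conditions; sham mice had the same surgery without CLP. Within 1 h post-surgery mice got test compound 5 mg/kg, DXM 10 mg/kg or 0.9% saline i.p. Survival was followed 72 h and clinical scoring done at 24 h. A separate cohort gave blood and organs at 12 h for cytokines.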

E. coli ATCC 25922 = assay: Time-kill assay; format: cell-based, Escherichia coli; settings: meropenem 0.015 μmol/L; not completely eradicated within this time; n=3
Summary of the method: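 E. coli ATCC 25922 was exposed to test compound at several concentrations and sampled over incubation time. Viable CFU were counted by the spread plate method. Normal saline served as negative control and meropenem as positive control.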

[2] = tested on: Escherichia coli ATCC 25922; assay: MIC, two-fold dilution, E. coli; format: cell-based; settings: meropenem as positive control, E. coli ATCC 25922
[3] = serum and lung, HR-CATH2 5 mg/kg or DXM 10 mg/kg i.p., 12 h post-surgery

C[C@@H]1C[C@H]2[C@@H]3CCC4=CC(=O)C=C[C@]4(C)[C@@]3(F)[C@@H](O)C[C@]2(C)[C@@]1(O)C(=O)CO [DXM, dexamethasone]
Clinical scores ([1]; 24 h after CLP, DXM 10 mg/kg i.p.): reduced clinical scores | Survival ([1]; 72 h after CLP, DXM 10 mg/kg i.p., n=10 per group): markedly improved survival | Histopathological tissue injury ([1]; lung, kidney, liver, H&E, HR-CATH2 5 mg/kg or DXM 10 mg/kg i.p. at 1 h after CLP, 12 h post-surgery): significantly alleviated tissue injury | MPO activity ([1]; lung, HR-CATH2 5 mg/kg or DXM 10 mg/kg i.p., 12 h post-surgery): significantly attenuated | IL-1β concentration [1, 3]: significantly attenuated | IL-6 concentration [1, 3]: significantly attenuated | MCP-1 concentration [1, 3]: significantly attenuated | TNF-α concentration [1, 3]: significantly attenuated

C[C@@H](O)[C@H]1C(=O)N2C(C(=O)O)=C(S[C@@H]3CN[C@H](C(=O)N(C)C)C3)[C@H](C)[C@H]12 [meropenem]
Time to complete eradication of E. coli (E. coli ATCC 25922): > 180 min | MIC (positive control) [2]: 0.015 mol/L
